Experimental findings from ChEMBL document CHEMBL4190381, “Biofilm inhibition and anti-Candida activity of a cationic lipo-benzamide molecule with twin-nonyl chain” (Bioorg Med Chem Lett, 2018) are described below.

Molecules are shown by their SMILES. Converted amounts (≈) assume the structure as drawn. The source made the active and inactive calls. The calls are words filed in the database; no cut-off is given here.

In data set [1] the test system is Candida albicans. Put plainly: Antifungal activity against Candida albicans ATCC 90028 planktonic cells assessed as inhibition of fungal growth incubated for 48 hrs by broth microdilution assay. In kind it is functional. The conditions noted are these: for MIC80: ATCC 90028, 48 h. The method, boiled down: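 Broth microdilution against planktonic C. albicans ATCC 90028. MIC is the lowest concentration giving […] relative to the growth control. Percent inhibition is taken against an untreated growth control and plotted versus concentration.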
In general terms: In broth dilution the organism is exposed to a series of concentrations in liquid medium.

The subject of data set [2] is Candida albicans. Put plainly: Antifungal activity against Candida albicans DSY294 assessed as inhibition of fungal growth incubated for 48 hrs by broth microdilution assay. The conditions noted are these: DSY294, 48 h. The format is functional. Put shortly: (§1)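 Broth microdilution against planktonic Candida cultures, with fluconazole as reference antifungal. MIC read as lowest concentration giving […] relative to a growth control without compound. Percentage inhibition versus growth control was plotted against concentration.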

Data set [3] in a line: Safety index, ratio of HC90 for hemolytic activity in human erythrocytes to MIC for antifungal activity against Candida albicans ATCC 90028 planktonic cells. In kind it is toxicity, cell-based.
Data set [4] has as its system Candida albicans. Put plainly: Antifungal activity against Candida albicans SC5314 assessed as inhibition of fungal growth incubated for 48 hrs by broth microdilution assay. The format is functional. The conditions noted are these: SC5314, 48 h. The method, boiled down: as §1
The subject of data set [5] is Candida albicans. Put plainly: Antifungal activity against Candida albicans Gu4 assessed as inhibition of fungal growth incubated for 48 hrs by broth microdilution assay. The format is functional. The conditions noted are these: Gu4, 48 h. The method, boiled down: as §1
Data set [6] deals with Candida albicans. Put plainly: Toxicity in Candida albicans ATCC 90028 planktonic cells assessed as induction of protein release at 12.5 ug/ml incubated for 1 hr by spectrophotometry. The format is organism-based. Put shortly:
(§2)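 C. albicans cells incubated with increasing compound concentrations. Supernatant OD260 (nucleic acids) and OD280 (proteins) recorded to quantify macromolecule release on lysis.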

The test system of data set [7] is Candida albicans. Put plainly: Antibiofilm activity against Candida albicans ATCC 90028 grown on polystyrene surface assessed as inhibition of biofilm formation added immediately after cell adhesion by MTT assay. In kind it is functional. The method, boiled down: (§3)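 1x10^6 C. albicans ATCC 90028 cells allowed to grow and adhere in polystyrene-coated 96-well wells; compound added at different time points to cover adhesion, biofilm formation or mature biofilm stages. Inhibition quantified by MTT metabolic assay against untreated growth control. BIC80 and BEC80 taken as concentrations giving 80% inhibition of formation or of mature biofilm respectively.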
(In general: Tetrazolium assays rely on reduction of a dye to a coloured formazan, in cell work by metabolically active cells.)

Data set [8] has as its system Candida albicans. Put plainly: Antifungal activity against Candida albicans DSY296 assessed as inhibition of fungal growth incubated for 48 hrs by broth microdilution assay. The conditions noted are these: DSY296, 48 h. The format is functional. The method, boiled down:
as §1

Data set [9] deals with Candida albicans. Put plainly: Inhibition of adhesion of Candida albicans ATCC 90028 on polystyrene surface incubated for 90 mins by MTT assay. In kind it is functional, organism-based. The method, boiled down: (§4)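 C. albicans ATCC 90028 cells adhered to polystyrene wells with test compound. Adhesion is quantified by MTT metabolic assay and expressed as percent inhibition versus an untreated growth control. Fluconazole is the reference, tested up to 25 µg ml-1.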

In data set [10] the test system is Candida albicans. Put plainly: Antibiofilm eradication activity against Candida albicans ATCC 90028 grown on polystyrene surface assessed as inhibition of mature biofilm formation added 24 hrs after biofilm maturation and measured after 48 hrs by MTT assay. In kind it is functional. Put shortly:
as §3

In data set [11] the test system is Candida albicans. Put plainly: Toxicity in Candida albicans ATCC 90028 planktonic cells assessed as induction of nucleic acids release at 12.5 ug/ml incubated for 1 hr by spectrophotometry. In kind it is organism-based. The method, boiled down:
as §2

Data set [12] deals with Candida albicans. Put plainly: Toxicity in Candida albicans ATCC 90028 planktonic cells assessed as induction of morphological changes at 3.1 ug/ml incubated for 24 hrs by scanning electron Microscopy. In kind it is organism-based. The method, boiled down:
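C. albicans ATCC 90028 cells incubated 24 h with 3.1 µg ml-1 compound. Surface morphology examined by scanning electron microscopy at 2500X and 5000X magnification against untreated cells.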

A further data set has as its system Pichia kudriavzevii. Put plainly: Antifungal activity against Candida krusei MTCC 9215 assessed as inhibition of fungal growth incubated for 48 hrs by broth microdilution assay. In kind it is functional. The conditions noted are these: MTCC 9215, 48 h. The method, boiled down:
as §1

In a further data set the test system is Erythrocyte. Put plainly: Hemolytic activity in human erythrocytes assessed as induction of hemolysis incubated for 1 hr by spectrophotometry. In kind it is cell-based. Put shortly:
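Human erythrocytes incubated with a range of concentrations. Released hemoglobin is measured spectrophotometrically and expressed as percent hemolysis. 1% Triton X-100 gives 100% lysis, and a buffer-treated sample is the negative control. HC90 is the concentration lysing 90% of RBCs.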

A further data set concerns Nakaseomyces glabratus. Put plainly: Antifungal activity against Candida glabrata MTCC 3814 assessed as inhibition of fungal growth incubated for 48 hrs by broth microdilution assay. In kind it is functional. The conditions noted are these: MTCC 3814, 48 h. The method, boiled down:
as §1

Another data set concerns Candida parapsilosis. Put plainly: Antifungal activity against Candida parapsilosis MTCC 7043 assessed as inhibition of fungal growth incubated for 48 hrs by broth microdilution assay. The conditions noted are these: Lodderomyces parapsilosis, MTCC 7043, 48 h. In kind it is functional. Put shortly:
as §1

Data set [13] concerns Candida albicans. Put plainly: Antifungal activity against Candida albicans Gu5 assessed as inhibition of fungal growth incubated for 48 hrs by broth microdilution assay. The format is functional. The conditions noted are these: Gu5, 48 h. The method, boiled down: as §1
In data set [14] the test system is Candida albicans. Put plainly: Inhibition of adhesion of Candida albicans ATCC 90028 on polystyrene surface at 12.5 ug/ml incubated for 90 mins by MTT assay. The conditions noted are these: ATCC 90028, 1.5 h. In kind it is functional. The method, boiled down: as §4
Another data set relates to Candida tropicalis. Put plainly: Antifungal activity against Candida tropicalis MTCC 9038 assessed as inhibition of fungal growth incubated for 48 hrs by broth microdilution assay. The format is functional. The conditions noted are these: MTCC 9038, 48 h. Put shortly:
as §1

In data set [15] the test system is Candida albicans. Put plainly: Antibiofilm activity against Candida albicans ATCC 90028 grown on polystyrene surface assessed as inhibition of biofilm formation at 1.56 to 25 ug/ml added immediately after cell adhesion by bright-field microscopy. In kind it is functional, organism-based. The method, boiled down: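 1x10^6 C. albicans ATCC 90028 cells allowed to adhere and grow in polystyrene 96-well wells; compound at 1.56, 3.12, 6.25, 12.5 and 25 µg ml-1; biofilm examined microscopically against an untreated growth control.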

The test system of data set [16] is Candida albicans. Put plainly: Inhibition of adhesion of Candida albicans ATCC 90028 on polystyrene surface up to 25 ug/ml incubated for 90 mins by MTT assay. In kind it is functional, organism-based. The method, boiled down: as §3

As to `CCCCCCCCCCC[N+](C)(CCCCCCCCCCC)CCNC(=O)c1ccc(OC)cc1.[I-]`, in the data set on Candida albicans [1], the “growth inhibition (GI)” value was “Dose-dependent effect” and the MIC80 was no more than 3.1 mg/L.
In the case of `CCCCCCCCC[N+](C)(CCCCCCCCC)CCNC(=O)c1ccc(OC)cc1.[I-]`, the MIC80 was 1.5 mg/L in the data set on Candida albicans [2]; 1.5 mg/L in the data set with Candida albicans [4]; 3.1 mg/L in the data set on Candida albicans [5]; 1.5 mg/L with Candida albicans [8]; 1.5 mg/L with Pichia kudriavzevii; 1.5 mg/L with Nakaseomyces glabratus. Besides, the MIC80 worked out at 1.5 mg/L in the data set with Candida parapsilosis, 3.1 mg/L in the data set on Candida albicans [1], 3.1 mg/L in the data set with Candida albicans [13] and 0.7 mg/L in the data set with Candida tropicalis. Also, the selectivity ratio in data set [3] stood at 4. Moreover, the Activity entry with Candida albicans [6], in the data set on Candida albicans [11] and in the data set on Candida albicans [12] was “Non-Toxic” each time. Further, in the data set on Candida albicans [7], the MBIC80 was 3.12 µg/mL. The inhibition entry in the data set with Candida albicans [9] is “Dose-dependent effect”. The MBEC80 with Candida albicans [10] was 12.5 µg/mL. Besides, the HC90 in the data set on Erythrocyte came out at 12.5 µg/mL. Moreover, the “growth inhibition (GI)” value in the data set with Candida albicans [1] was “Dose-dependent effect”. The compound further displayed an inhibition at 12.5 µg/mL in the data set with Candida albicans [14] of 90%. Besides, in the data set on Candida albicans [15], the outcome was Active.
`OC(Cn1cncn1)(Cn1cncn1)c1ccc(F)cc1F` [FLUCONAZOLE]: the MIC80 with Candida albicans [2] was determined as 4 mg/L (≈ 13.1 µM); in the data set with Candida albicans [4] it was 2 mg/L (≈ 6.53 µM); with Candida albicans [5], 4 mg/L (≈ 13.1 µM); with Candida albicans [8], 128 mg/L (≈ 418 µM); with Pichia kudriavzevii it was 64 mg/L (≈ 209 µM); in the data set with Nakaseomyces glabratus, 4 mg/L (≈ 13.1 µM). Further, the MIC80 in the data set with Candida parapsilosis was 2 mg/L (≈ 6.53 µM); in the data set on Candida albicans [1], 4 mg/L (≈ 13.1 µM); in the data set on Candida albicans [13] it was 128 mg/L (≈ 418 µM); in the data set on Candida tropicalis, 4 mg/L (≈ 13.1 µM). Also, the inhibition entry in the data set with Candida albicans [16], in the data set with Candida albicans [7] and in the data set with Candida albicans [10] was “inactive” throughout.
Consider `CCCCCCCC[N+](C)(CCCCCCCC)CCNC(=O)c1ccc(OC)cc1.[I-]`, for which, in the data set with Candida albicans [1], the “growth inhibition (GI)” value was “Dose-dependent effect” and the MIC80 was no more than 6.2 mg/L.
For the compound `CCCCCCCCCC[N+](C)(CCCCCCCCCC)CCNC(=O)c1ccc(OC)cc1.[I-]`, in the data set on Candida albicans [1], the “growth inhibition (GI)” value was “Dose-dependent effect” and the MIC80 is no more than 6.2 mg/L.

What is called MIC80 is an inhibitory concentration at the 80% level, which refers to growth in some studies and to a panel of isolates in others. Broadly, the inhibition is the change of the read-out against control, counted positive when it falls.
